Source: ChEMBL document CHEMBL5053518, “1,5,6,7-Tetrahydro-4H-indazol-4-ones as human neutrophil elastase (HNE) inhibitors” (Bioorg Med Chem Lett, 2021)
The source made the active and inactive calls. The rule behind the calls is not given here.

Target: T1, Neutrophil elastase (Homo sapiens) (UniProt P08246)
T1 sequence (whole entry): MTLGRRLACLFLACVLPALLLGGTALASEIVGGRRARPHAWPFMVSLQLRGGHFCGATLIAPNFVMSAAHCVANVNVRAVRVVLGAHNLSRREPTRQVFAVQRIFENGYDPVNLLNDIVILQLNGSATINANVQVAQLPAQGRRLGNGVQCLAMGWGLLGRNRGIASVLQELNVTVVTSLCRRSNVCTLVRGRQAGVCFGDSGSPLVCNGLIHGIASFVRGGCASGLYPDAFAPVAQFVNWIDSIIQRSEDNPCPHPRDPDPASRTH
Assay: Inhibition of human neutrophil elastase at 50 uM
Details: not given
In short: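 Human neutrophil elastase inhibition was tested up to a highest concentration of 50 μM. Active compounds were given as Ki values, reported as mean ± SD of three independent experiments.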

Compound | inhibition
CC(C)(C)OC(=O)N1CCN(C(=O)Cn2cc3c(n2)CCCC3=O)CC1 | inactive
O=C1c2cn(CC(=O)N3CCN(c4ccccc4)CC3)nc2CCC1Br (stereo not given) | inactive
O=C(NC1CCCc2c1cnn2-c1ccccc1)C1CC1 (stereo not given) | inactive
O=C(C1CC1)N(C(=O)C1CC1)C1CCCc2c1cnn2-c1ccccc1 (stereo not given) | inactive
Cc1cccc(C(=O)NC2CCCc3c2cnn3-c2ccccc2)c1 (stereo not given) | inactive
CC(C)(C)OC(=O)n1cc2c(n1)CCC(Br)C2=O (stereo not given) | inactive
O=C1CCCc2nn(CC(=O)N3CCNCC3)cc21 | inactive

Now from value to compound:

inhibition | Compound
inactive | O=C1CCCc2c1cnn2Cc1cccc(C(F)(F)F)c1
inactive | O=C1CCCc2nn(-c3cccc(C(F)(F)F)c3)cc21
inactive | O=C1CCCc2c1cnn2-c1cccc(C(F)(F)F)c1
inactive | O=C1c2cnn(CC(=O)N3CCN(c4ccccc4)CC3)c2CCC1Br (stereo not given)
inactive | CC(C)(C)OC(=O)N1CCN(C(=O)Cn2ncc3c2CCCC3=O)CC1
inactive | O=C1CCCc2c1cnn2Cc1ccccc1
inactive | O=C1CCCc2nn(Cc3ccccc3)cc21
inactive | O=C1CCCc2nn(Cc3cccc(C(F)(F)F)c3)cc21

System: not listed separately
Assay: Stability in aqueous buffer assessed as half life
Assay type: physicochemical
Details: aqueous buffer

half-life | Compound
0.645 h | O=C1c2cnn(C(=O)C3CC3)c2CCC1Br (stereo not given)
3.91 h | O=C(C1CC1)n1cc2c(n1)CCC(Br)(Br)C2=O

Same assay, conditions: buffer

t1/2 | Compound
1.9123 h | O=C1c2cn(C(=O)C3CC3)nc2CCC1Br (stereo not given)
1.64 h | Cc1cccc(C(=O)n2ncc3c2CCCC3=O)c1
0.952 h | O=C(C1CC1)n1ncc2c1CCC(Br)(Br)C2=O
